# Sampled rows, rich in hits. Any-hit rate of the full collection: about 3.3%.
# ATG4B inhibitor: inhibitors of human ATG4B cysteine protease. inhibition, % at 8.33 µM. AID 504462. hit rate 0.51% among 340,000. ATG4B cleavage of LC3-PLA2, NBD-HPC fluorescence, 1 h; in the data active means inhibition above about 40%
# Target sequence (Q9Y4P1 whole entry, looked up): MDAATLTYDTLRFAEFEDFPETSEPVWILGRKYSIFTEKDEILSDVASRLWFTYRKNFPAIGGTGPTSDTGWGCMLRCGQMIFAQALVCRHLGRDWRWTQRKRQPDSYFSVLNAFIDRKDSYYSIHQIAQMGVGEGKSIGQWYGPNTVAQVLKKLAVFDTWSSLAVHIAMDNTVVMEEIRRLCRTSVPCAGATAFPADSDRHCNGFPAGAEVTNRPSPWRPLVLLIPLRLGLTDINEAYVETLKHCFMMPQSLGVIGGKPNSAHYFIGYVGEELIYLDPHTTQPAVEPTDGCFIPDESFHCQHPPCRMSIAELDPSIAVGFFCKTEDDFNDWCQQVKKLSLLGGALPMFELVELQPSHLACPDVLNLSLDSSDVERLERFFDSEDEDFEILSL
# Arrestin-AP2 inh: human beta-arrestin and AP2 interaction inhibition. FITC-arrestin peptide / GST-AP2 beads, flow cytometry; AP2 beta2 appendage carries R879A mutation. inhibition, % at 10 µM. hit rate 0.31% among 340,000;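 active means inhibition above a set limit, near 3 SD of compounds lacking own fluorescence, cut at about 54% in these data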;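 further: plate controls were DMSO wells for no effect and 5 µM unlabelled arrestin peptide for full effect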
#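 Test system: GST-tagged AP2 beta2-adaptin appendage (R879A) on 4 µm glutathione beads; also added: fluorescein-tagged arrestin peptide at 50 nM final; timing: 12 min plus 1 h, RT; signal: flow cytometry, FL1 (488/535 nm); read-out: percent drop in bead-associated FITC signal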
# NRP1-CendR mod: NRP-1/CendR interaction modulation; inhibition, % at 25 µM; O14786; FAM-RPARPAR peptide binding to NRP-1, fluorescence polarization; hit rate 0.85% among 360,000;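 active means inhibition or corrected inhibition above about 18%, plus a signal ratio from 0.5 to 1.5, limit read from the data, passing the limit was not always enough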
# ABCB6 inh MLPCN: inhibitors of human ABC transporter ABCB6; Q9NP58; K562-ABCB6 porphyrin accumulation, flow cytometry, 1 h; stronger effect = lower value; fluorescence ratio to DMSO, % at 10 µM; hit rate 0.19% among 360,000; AID 602162;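 active means fluorescence ratio to DMSO below 75%, the collection mean minus 3 SD; inconclusive means too few cells collected in the well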;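 further: signal is porphyrin accumulated inside mitochondria; 100% equals median channel fluorescence of DMSO control wells; lower ratio means ABCB6 inhibition with less porphyrin fluorescence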
# Granule exo inh: lytic granule exocytosis inhibition | TALL-104 LAMP-1 surface exposure, flow cytometry; cells stimulated with thapsigargin and PMA | inhibition, % at 10 µM | hit rate 0.66% among 360,000 | AID 651702;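 active means inhibition above about 55%, limit read from the data; inconclusive means no clear call, values can overlap the other calls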
# Myeloid diff MLP: compounds promoting myeloid differentiation; hit rate 1% among 360,000; AID 624256; ER-HoxA9 myeloid progenitors, lysozyme-GFP differentiation, flow cytometry; calls only at 10 µM;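 active means normalized GFP-positive differentiation at or above the plate's own cutoff, the solvent-only control mean plus 3 SD; inconclusive means no clear call, values can overlap the other calls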;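 further: cells exposed to compound for four days before flow analysis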
# * marks the source's active call; other numbers are inactive results; i = inactive; ? = inconclusive; nt = no result shown; + = active, no number.
SMILES,ATG4B inhibitor,Arrestin-AP2 inh,NRP1-CendR mod,ABCB6 inh MLPCN,Granule exo inh,Myeloid diff MLP
CSc1ccccc1-n1nnnc1SCC(=O)NCc1cccs1,2.7,0.4,2.0,97.0,0.0,i
O=CNc1cc(-c2ccccc2Oc2ccccc2)cn2c(-c3ccc(F)cc3)cnc12,nt,nt,-21.3,100.0,14.5,i
C[C@H]1C=C(C(=O)N2CCOCC2)O[C@@H](OCc2ccc(CO)cc2)C1,-2.9,14.2,9.6,96.0,6.7,+
Cc1nc2sc(C(c3ccco3)N3CC(C)OC(C)C3)c(O)n2n1 (stereo unspecified),-12.6,-3.2,19.0*,85.0,0.3,i
CC1CC(C)CN(CCCNS(=O)(=O)c2ccc3c(c2)oc(=O)n3C)C1 (stereo unspecified),1.2,-3.6,-45.5,135.0,-0.3,+
Cc1ccccc1S(=O)(=O)Nc1nc2ccccc2nc1NCCO,-4.2,7.6,30.7*,99.0,-7.0,i
COc1ccc(S(=O)(=O)N2CC(C(=O)O)Oc3ccc(Cl)cc32)cc1 (stereo unspecified),5.5,-16.7,-1.1,285.0,1.3,+
O=C(O)C1=CC[C@@H](c2ccc(Cl)cc2)N(S(=O)(=O)c2ccc(Cl)cc2)[C@H]1c1ccccc1,2.0,-0.6,5.6,107.0,-2.8,i
O=C(O)/C=C/C(=O)Nc1ccc(-c2ccccc2)cc1,nt,21.7,-8.2,99.0,-0.9,i
NC(=O)C1CCN(c2nc(-c3ccccc3N)cs2)CC1,-2.9,-3.4,24.4*,98.0,-8.5,i
O=C(Nc1ccc(F)cc1)C(c1ccccc1)N1CCN(c2ccncc2)CC1 (stereo unspecified),nt,nt,15.8,nt,-14.8,i
O=C(O)c1cccc(N2C(=O)CSC2=S)c1,4.0,-23.8,-3.9,96.0,-2.2,i
COc1ccc(-c2nnc(SCC(=O)N/N=C/c3ccccc3C(=O)O)n2-c2ccc(Cl)cc2)cc1,-4.8,-7.6,-14.1,97.0,-0.8,i
CCN(c1cccc(C)c1)S(=O)(=O)c1csc(C(N)=O)c1,-1.1,-23.2,6.2,101.0,-5.4,i
CCCn1nnc(NC(=O)c2cccc(Cl)c2)n1,-14.7,2.6,2.6,98.0,-2.1,i
Cn1ncc2c(Nc3cccc([N+](=O)[O-])c3)ncnc21,-7.2,31.1,-6.1,97.0,2.1,i
O=C(/C=C/c1ccc2ccccc2n1)c1cc(Cl)ccc1O,-5.4,13.6,-66.9,206.0,12.9,+
CC1(c2nnc(-c3ccc(F)cc3)o2)CC(c2c(Cl)cccc2Cl)=NO1 (stereo unspecified),25.0,7.0,29.4*,95.0,-15.7,i
Nc1ccc2nc(N)sc2c1,3.4,5.7,17.7,100.0,6.0,i
NC(=S)N/N=C/c1ccc(-c2cc(Cl)cc(Cl)c2)o1,-2.9,3.0,-48.0,113.0,-1.0,i
O=[N+]([O-])c1ccc(-c2nc3ccc([N+](=O)[O-])cc3[nH]2)cc1,-3.1,5.9,35.8*,94.0,-1.2,i
NC(=O)c1cc[n+](Cc2ccc([N+](=O)[O-])cc2)cc1,1.1,5.6,-7.5,101.0,2.8,i
CCOC(=O)C[n+]1c(C)sc2ccc(OC)cc21,-7.8,-2.8,1.4,94.0,74.7*,i
CC(C)Cn1c(=O)c2ccccc2c2ccccc2c1=O,38.5,-3.5,2.9,98.0,-0.2,i
O=C(Cc1nc2ccccc2[nH]c1=O)c1ccccc1,-9.1,1.6,-10.8,447.0,16.5,+
SMILES,ATG4B inhibitor,Arrestin-AP2 inh,NRP1-CendR mod,ABCB6 inh MLPCN,Granule exo inh,Myeloid diff MLP
Cc1ccc(COn2c(-c3ccc(Cl)cc3Cl)nc3ncccc32)cc1,1.8,11.2,33.4*,100.0,8.1,i
CCNC(=O)C1(C)CCN(C(=O)c2ccc3c(c2)CCO3)C1 (stereo unspecified),nt,nt,17.4,93.0,5.9,i
CCC1CN(S(=O)(=O)c2cc(-c3cc(C)no3)ccc2OC)c2cc(C)ccc2O1 (stereo unspecified),-15.7,6.5,7.6,96.0,69.7*,i
N#CC(C#N)=C1C=CC=CN1/C(=C\c1ccco1)C(=O)c1ccccc1,2.5,8.8,-6.7,108.0,45.2,?
CCc1ccc(OCC(=O)c2c(O)c3ccccc3oc2=O)cc1,1.3,21.1,-17.4,97.0,-3.3,i
CCOc1cc(C(=S)N2CCOCC2)ccc1OS(=O)(=O)c1ccc(OC)cc1,-5.5,10.9,29.6*,97.0,-1.5,i
CCN(CC)c1nc2ccccc2nc1-n1nc(C)cc1C,12.4,3.1,17.1,85.0,4.3,i
CCOC(=O)c1cc2nc(Nc3ccc(OC)cc3)sc2s1,-4.3,5.4,-36.6,134.0,-0.6,+
Nc1cc(-c2ccccc2)nn1Cc1ccccc1,-2.9,-99.0,41.3*,107.0,5.1,i
CCOc1ccc(C2C(C(=O)c3ccc(C)o3)=C(O)C(=O)N2c2cc(C)on2)cc1OC (stereo unspecified),-2.4,-2.3,20.8*,99.0,2.8,i
O=[N+]([O-])c1ccc(Cl)c2c1C1C=CCC1C(c1ccccn1)N2 (stereo unspecified),0.5,12.4,28.5*,95.0,6.0,i
COc1cc(/C=C2/SC(=S)N(Cc3ccccc3)C2=O)ccc1O,11.9,12.9,-206.4,494.0,-3.8,+
CCCCCCCCCCOC(=O)Cn1c(COc2ccccc2OC)[n+](C)c2ccccc21,23.3,-8.4,-2.0,87.0,88.8*,i
C[C@H](NC(=O)c1nc[nH]c1C(=O)NCc1ccc(CNC(=O)OC(C)(C)C)cc1)c1ccccc1,-8.8,0.8,28.1*,94.0,-8.2,i
CCN(c1cccc(C)c1)S(=O)(=O)c1ccc(-n2cccn2)cc1,5.8,28.8,22.4*,98.0,-1.5,i
